Test results published in PubChem BioAssay AID488779 (The Scripps Research Institute Molecular Screening Center, 2010).
Activity calls are given as the source filed them.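 How the source made its calls: active means SF-1 luciferase reporter signal in cells inhibited by more than 25%; inactive means the rest.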

Target: Steroidogenic factor 1 (Homo sapiens) (UniProt Q13285)
Assay: nuclear receptor SF-1 transcriptional inhibitors – cell-based, luminescence, powder samples, single concentration, selectivity assay for LRH1 inverse agonist project, confirmation (AID 488779)
Conditions: HEK293T SF-1 5xSFRE luciferase reporter, 20 h; at 5 µM; active compounds read high
Procedure, shortened: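 Material: HEK293T cells with SF-1 and SFRE-luciferase reporter; Doses: single 5 µM compound dose; Timing: 20 h compound exposure after 24 h transfection and replating; Signal: luciferase luminescence; Replication: triplicates.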

Sequence of Steroidogenic factor 1 (Homo sapiens) (Q13285 whole entry, looked up): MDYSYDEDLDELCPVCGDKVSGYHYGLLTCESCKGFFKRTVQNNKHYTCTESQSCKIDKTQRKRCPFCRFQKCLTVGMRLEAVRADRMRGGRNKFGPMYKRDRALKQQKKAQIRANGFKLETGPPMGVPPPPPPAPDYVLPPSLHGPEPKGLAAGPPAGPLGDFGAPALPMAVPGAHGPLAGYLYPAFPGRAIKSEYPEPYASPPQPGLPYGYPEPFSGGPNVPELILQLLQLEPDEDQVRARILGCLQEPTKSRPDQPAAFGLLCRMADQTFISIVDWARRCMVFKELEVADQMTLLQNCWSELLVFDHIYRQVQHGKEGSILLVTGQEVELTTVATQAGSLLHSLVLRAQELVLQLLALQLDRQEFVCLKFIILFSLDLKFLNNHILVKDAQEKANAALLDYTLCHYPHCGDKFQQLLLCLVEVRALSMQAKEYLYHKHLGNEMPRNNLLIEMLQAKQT

Compound | inhibition
O=c1cc(N2CCN(c3cccc(C(F)(F)F)n3)CC2)[nH]c(=O)n1C1CCCCC1 | 9% (inactive)
O=c1cc(N2CCN(c3ncccc3C(F)(F)F)CC2)[nH]c(=O)n1C1CCCCC1 | 5% (inactive)
O=c1cc(N2CCN(c3cc(C(F)(F)F)ccn3)CC2)[nH]c(=O)n1C1CCCCC1 | -83% (inactive)
O=c1cc(N2CCN(Cc3ccc(Cl)cc3)CC2)[nH]c(=O)n1C1CCCCC1 | -4% (inactive)
O=c1cc(N2CCOCC2)[nH]c(=O)n1C1CCCCC1 | 0% (inactive)
CCN1CCN(c2cc(=O)n(C3CCCCC3)c(=O)[nH]2)CC1 | 5% (inactive)
O=c1cc(N2CCN(c3cccc(Cl)c3Cl)CC2)[nH]c(=O)n1C1CCCCC1 | 3% (inactive)
O=c1cc(N2CCN(c3nccc4occc34)CC2)[nH]c(=O)n1C1CCCCC1 | -14% (inactive)
O=c1cc(N2CCN(CCN3CCOCC3)CC2)[nH]c(=O)n1C1CCCCC1 | 9% (inactive)
C=CCn1c(=O)cc(N2CCN(c3cccc(C(F)(F)F)c3)CC2)[nH]c1=O | -164% (inactive)
CCn1c(=O)cc(N2CCN(C(=O)c3ccco3)CC2)[nH]c1=O | 30%
CCn1c(=O)cc(N2CCN(c3cccc(C(F)(F)F)c3)CC2)[nH]c1=O | -81% (inactive)
Cn1c(=O)cc(N2CCN(c3ccc(F)cc3)CC2)[nH]c1=O | -2% (inactive)
O=c1cc(N2CCN(c3ccc(F)cc3)CC2)[nH]c(=O)n1C1CCCCC1 | -2% (inactive)
O=c1cc(N2CCN(c3ccccn3)CC2)[nH]c(=O)n1C1CCCCC1 | -7% (inactive)
Cc1ccc(Cl)cc1N1CCN(c2cc(=O)n(C3CCCCC3)c(=O)[nH]2)CC1 | -12% (inactive)
CCOC(=O)N1CCN(c2cc(=O)n(C3CCCCC3)c(=O)[nH]2)CC1 | 19% (inactive)
Cc1ccc(C)n1CCN1CCN(c2cc(=O)n(C3CCCCC3)c(=O)[nH]2)CC1 | 7% (inactive)
O=c1cc(N2CCN(c3cccc(Cl)n3)CC2)[nH]c(=O)n1C1CCCCC1 | -3% (inactive)
O=c1cc(N2CCN(Cc3ccc4c(c3)OCO4)CC2)[nH]c(=O)n1C1CCCCC1 | 24%

Compound | inhibition
O=c1cc(N2CCN(c3ccc(C(F)(F)F)cc3)CC2)[nH]c(=O)n1C1CCCCC1 | 1% (inactive)
O=c1cc(N2CCN(c3cccc(C(F)(F)F)c3)CC2)n(Cc2ccccc2)c(=O)n1C1CCCCC1 | 3% (inactive)
O=c1cc(N2CCN(c3ccccc3Cl)CC2)[nH]c(=O)n1C1CCCCC1 | -19% (inactive)
O=c1cc(N2CCN(c3ncccc3Cl)CC2)[nH]c(=O)n1C1CCCCC1 | 13% (inactive)
CCn1c(=O)cc(N2CCN(c3cccc(Cl)c3)CC2)[nH]c1=O | -10% (inactive)
O=c1cc(N2CCN(c3ccccc3C(F)(F)F)CC2)[nH]c(=O)n1C1CCCCC1 | 5% (inactive)
O=c1cc(N2CCN(c3cccc(F)c3)CC2)[nH]c(=O)n1C1CCCCC1 | -112% (inactive)
Cc1cc(C)cc(N2CCN(c3cc(=O)n(C4CCCCC4)c(=O)[nH]3)CC2)c1 | -4% (inactive)
CC(C)Cn1c(=O)cc(N2CCN(c3cccc(C(F)(F)F)c3)CC2)[nH]c1=O | -95% (inactive)
N#CCn1c(N2CCN(c3cccc(C(F)(F)F)c3)CC2)cc(=O)n(C2CCCCC2)c1=O | 4% (inactive)
O=C(c1ccco1)N1CCN(c2cc(=O)n(C3CCCCC3)c(=O)[nH]2)CC1 | 6% (inactive)
CCn1c(=O)cc(N2CCN(Cc3ccccc3)CC2)[nH]c1=O | 27%
O=C(c1ccccc1)N1CCN(c2cc(=O)n(C3CCCCC3)c(=O)[nH]2)CC1 | 2% (inactive)
O=c1cc(N2CCN(c3nc(-c4ccccc4)ns3)CC2)[nH]c(=O)n1C1CCCCC1 | 1% (inactive)
C=CCN1CCN(c2cc(=O)n(C3CCCCC3)c(=O)[nH]2)CC1 | -13% (inactive)
Cn1c(=O)cc(N2CCN(c3cccc(Cl)c3)CC2)[nH]c1=O | -2% (inactive)
O=c1cc(N2CCN(c3cccc(C(F)(F)F)c3)CC2)[nH]c(=O)n1C1CCCCC1 | -1% (inactive)
C=CCn1c(N2CCN(c3cccc(C(F)(F)F)c3)CC2)cc(=O)n(C2CCCCC2)c1=O | -24% (inactive)
O=c1cc(N2CCc3ccccc32)[nH]c(=O)n1C1CCCCC1 | 23% (inactive)
O=c1cc(N2CCN(c3cccc(Cl)c3)CC2)[nH]c(=O)n1C1CCCCC1 | 5% (inactive)

Compound | inhibition
CCn1c(=O)cc(N2CCN(c3ccc(F)cc3)CC2)[nH]c1=O | 10% (inactive)
O=c1cc(N2CCN(c3cc(Cl)cc(Cl)c3)CC2)[nH]c(=O)n1C1CCCCC1 | -9% (inactive)
O=c1cc(N2CCC(Cc3ccccc3)CC2)[nH]c(=O)n1C1CCCCC1 | 9% (inactive)
O=c1cc(N2CCN(c3ccccc3)CC2)[nH]c(=O)n1Cc1ccc(F)cc1 | -18% (inactive)
O=c1cc(N2CCN(C3CCCCC3)CC2)[nH]c(=O)n1C1CCCCC1 | 9% (inactive)
COc1ccc(N2CCN(c3cc(=O)n(C4CCCCC4)c(=O)[nH]3)CC2)cc1 | 5% (inactive)
O=c1cc(N2CCN(C(c3ccccc3)c3ccccc3)CC2)[nH]c(=O)n1C1CCCCC1 | -8% (inactive)
O=c1cc(N2CCN(c3cccc(C(F)(F)F)c3)CC2)[nH]c(=O)n1Cc1ccccc1 | 1% (inactive)
O=c1cc(N2CCCCC2)[nH]c(=O)n1C1CCCCC1 | 23% (inactive)
O=c1cc(N2CCN(c3cccc(Cl)c3)CC2)[nH]c(=O)[nH]1 | 2% (inactive)
CC1CCN(c2cc(=O)n(C3CCCCC3)c(=O)[nH]2)CC1 | -5% (inactive)
O=c1cc(N2CCCC2)[nH]c(=O)n1C1CCCCC1 | 5% (inactive)
O=c1cc(N2CCN(c3ccnc4cc(Cl)ccc34)CC2)[nH]c(=O)n1C1CCCCC1 | 11% (inactive)
CCn1c(=O)cc(N2CCN(c3ccccc3)CC2)[nH]c1=O | 7% (inactive)
COC(=O)C1CCN(c2cc(=O)n(C3CCCCC3)c(=O)[nH]2)CC1 | 6% (inactive)
O=c1cc(N2CCN(c3cccc(Br)c3)CC2)[nH]c(=O)n1C1CCCCC1 | -23% (inactive)
CC1CCN(c2cc(=O)n(Cc3ccc(F)cc3)c(=O)[nH]2)CC1 | 0% (inactive)
O=c1cc(N2CCN(c3ccc(F)cc3F)CC2)[nH]c(=O)n1C1CCCCC1 | -49% (inactive)
O=c1cc(N2CCN(c3cccc(C(F)(F)F)c3)CC2)[nH]c(=O)n1-c1ccccc1 | -3% (inactive)
O=c1cc(N2CCN(c3ccccc3)CC2)[nH]c(=O)n1C1CCCCC1 | -3% (inactive)
